How the values were obtained:
[1] = molecular target: Tissue-type plasminogen activator (Homo sapiens) (UniProt P00750); experiment: Maximum percent inhibition by the compound was determined against Tissue plasminogen activator (19.4 nM)
Outline: (§1)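 Enzyme incubated with excess lactone added from DMSO stock (final 10% DMSO); aliquots over 2 h diluted into substrate: chymotrypsin Suc-AAPF-pNA 315 µM, pH 7.2, 410 nm; t-PA Spectrozyme t-PA 0.2 mM, Tris-imidazole pH 8.4, 405 nm; HNE MeO-Suc-AAPV-pNA 150 µM, pH 7.4, 410 nm; plasmin Ts-GPK-pNA 157.4 µM, pH 7.8, 404 nm; thrombin Ts-GPR-pNA 75 µM, pH 8.0, 408 nm; trypsin Z-VGR-pNA 155 µM, pH 7.2, 404 nm. Activity given relative to a no-lactone control. Some runs used a 10-min substrate-free delay after dilution. ∞ means no recovery over 2 h.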

[2] = Ratio of initial inhibitor concentration to initial t-PA concentration
Outline: (§2)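 Ratio I0/E0 of lactone to enzyme in the 2-h incubation assay; lactone added from DMSO stock to buffered enzyme (final 10% DMSO).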

[3] = molecular target: T1, Neutrophil elastase (Homo sapiens) (UniProt P08246); experiment: Time for which maximum percent inhibition persists was determined against human neutrophil elastase HNE(66 nM); assay type: functional; outline: as §1
T1 sequence (whole entry): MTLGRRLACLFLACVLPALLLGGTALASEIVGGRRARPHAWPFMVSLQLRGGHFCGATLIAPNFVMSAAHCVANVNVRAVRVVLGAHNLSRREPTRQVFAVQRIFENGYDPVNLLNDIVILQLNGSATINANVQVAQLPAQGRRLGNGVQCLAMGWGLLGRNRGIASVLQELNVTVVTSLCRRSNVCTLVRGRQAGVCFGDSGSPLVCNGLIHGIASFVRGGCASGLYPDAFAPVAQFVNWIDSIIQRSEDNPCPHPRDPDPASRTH

[4] = molecular target: T1, Neutrophil elastase (Homo sapiens); experiment: Maximum percent inhibition persists was determined against human neutrophil elastase HNE 66 nM; outline: as §1
[5] = molecular target: Prothrombin (Homo sapiens) (UniProt P00734); experiment: Acylation rate constant against thrombin
Outline: (§3)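 Competitive substrate assay: lactone (DMSO, final 10% v/v) and chromogenic substrate combined in buffer, enzyme added, absorbance followed to steady state. Turnover-corrected semilog plot gives kobs; I0 vs I0/kobs replot (eq 6) with separately determined Km yields Ki and ka. Where no burst was seen, Ki was estimated from Km(app) replots using 15-s initial velocities. Buffers and substrates as in incubation assay.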

[6] = molecular target: Plasminogen (Homo sapiens) (UniProt P00747); experiment: Maximum percent inhibition by the compound was determined against plasmin(625 nM); outline: as §1
Chain of Plasminogen (Homo sapiens) (P00747 97-580 limits assumed): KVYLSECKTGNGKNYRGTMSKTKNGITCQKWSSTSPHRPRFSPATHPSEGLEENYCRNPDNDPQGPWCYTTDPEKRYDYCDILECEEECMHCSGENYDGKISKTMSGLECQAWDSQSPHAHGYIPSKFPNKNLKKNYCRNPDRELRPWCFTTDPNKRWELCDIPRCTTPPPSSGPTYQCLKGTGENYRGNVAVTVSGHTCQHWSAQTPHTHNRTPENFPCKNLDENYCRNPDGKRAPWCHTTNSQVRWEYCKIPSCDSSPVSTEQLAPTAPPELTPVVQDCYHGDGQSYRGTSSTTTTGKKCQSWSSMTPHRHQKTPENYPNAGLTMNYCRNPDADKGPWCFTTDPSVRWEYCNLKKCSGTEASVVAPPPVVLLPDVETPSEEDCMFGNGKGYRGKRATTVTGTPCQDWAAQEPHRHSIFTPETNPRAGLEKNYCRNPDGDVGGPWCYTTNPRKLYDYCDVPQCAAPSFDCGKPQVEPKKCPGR
Chain of Plasminogen (Homo sapiens) (P00747 581-810 limits assumed): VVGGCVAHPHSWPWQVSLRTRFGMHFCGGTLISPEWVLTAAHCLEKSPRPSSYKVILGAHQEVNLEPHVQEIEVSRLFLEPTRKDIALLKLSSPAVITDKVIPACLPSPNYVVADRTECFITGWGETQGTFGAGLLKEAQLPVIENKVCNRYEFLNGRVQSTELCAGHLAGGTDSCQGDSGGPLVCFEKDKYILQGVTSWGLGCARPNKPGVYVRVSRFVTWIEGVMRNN

[7] = molecular target: Prothrombin (Homo sapiens) (UniProt P00734); experiment: Maximum percent inhibition by the compound was determined against thrombin (1.93 nM); outline: as §1
[8] = molecular target: Chymotrypsinogen A (Bos taurus) (UniProt P00766); experiment: Time for which maximum percent inhibition by the compound was determined against alpha-chymotrypsin (17 nM); assay type: functional; outline: as §1
[9] = molecular target: Chymotrypsinogen A (Bos taurus) (UniProt P00766); experiment: Second order rate constant against Chymotrypsinogen; outline: as §3
[10] = molecular target: Chymotrypsinogen A (Bos taurus) (UniProt P00766); experiment: Acylation rate constant against Chymotrypsinogen; outline: as §3
[11] = Ratio of initial inhibitor concentration to initial trypsin concentration; outline: as §2
[12] = molecular target: T2, Urokinase-type plasminogen activator (Homo sapiens, UniProt P00749)
[13] = molecular target: Prothrombin (Homo sapiens) (UniProt P00734); experiment: Percent activity regained after N2H4 treatment for thrombin (1.93 nM); assay type: functional
[14] = molecular target: Prothrombin (Homo sapiens) (UniProt P00734); experiment: Time for which maximum percent inhibition persists was determined against thrombin (1.93 nM); * =no enzyme activity was recovered over 2 h; assay type: functional; outline: as §1
[15] = molecular target: Chymotrypsinogen A (Bos taurus) (UniProt P00766); experiment: Percent activity regained after N2H4 treatment for alpha-chymotrypsin (17 nM); assay type: functional
[16] = molecular target: T3, Serine protease 1 (Bos taurus) (UniProt P00760); experiment: Time to reach maximum percent inhibition by the compound was determined against trypsin (14.6 nM); assay type: functional
T3 sequence (whole entry): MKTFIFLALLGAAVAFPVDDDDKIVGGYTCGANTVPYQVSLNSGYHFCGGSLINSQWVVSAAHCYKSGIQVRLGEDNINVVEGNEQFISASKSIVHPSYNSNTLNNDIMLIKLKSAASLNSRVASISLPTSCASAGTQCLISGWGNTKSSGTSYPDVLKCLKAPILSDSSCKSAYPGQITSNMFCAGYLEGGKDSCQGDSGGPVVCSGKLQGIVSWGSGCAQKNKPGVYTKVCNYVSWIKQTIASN
Outline: (§4)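 Trypsin was incubated with excess lactone added from DMSO stock (10% final DMSO). Aliquots taken over 2 h were diluted into Z-Val-Gly-Arg-pNA (155 μM) in 0.2 M phosphate, pH 7.2, and read at 404 nm. Activity came from the absorbance slope versus a no-lactone control. Reported are minutes to maximal inhibition and minutes it persisted; ∞ means no recovery within 2 h.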

[17] = molecular target: Plasminogen (Homo sapiens) (UniProt P00747); experiment: Time for which maximum percent inhibition persists was determined against plasmin(625 nM); * =no enzyme activity was recovered over 2 h; assay type: functional; outline: as §1
[18] = molecular target: Tissue-type plasminogen activator (Homo sapiens) (UniProt P00750); experiment: Percent activity regained after N2H4 treatment for Tissue plasminogen activator 19.4 nM); assay type: functional
[19] = molecular target: T3, Serine protease 1 (Bos taurus); experiment: Maximum percent inhibition by the compound was determined against trypsin (14.6 nM); outline: as §1
[20] = molecular target: Chymotrypsinogen A (Bos taurus) (UniProt P00766); experiment: Substrate binding constant against Chymotrypsinogen; outline: as §3
[21] = molecular target: Prothrombin (Homo sapiens) (UniProt P00734); experiment: Time to reach maximum percent inhibition by the compound was determined against thrombin (1.93 nM); assay type: functional
Outline: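 Thrombin was incubated with excess lactone (DMSO, 10% final). Aliquots over 2 h were diluted into Ts-Gly-Pro-Arg-pNA (75 μM) in 0.05 M phosphate, 0.01 M EDTA, 10 g/L PEG 8000, 10 mg/L aprotinin, pH 8.0, and read at 408 nm against a no-lactone control. Time to maximal inhibition was recorded.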

[22] = molecular target: Tissue-type plasminogen activator (Homo sapiens) (UniProt P00750); experiment: Substrate binding constant against Tissue plasminogen activator; outline: as §3
[23] = molecular target: Prothrombin (Homo sapiens) (UniProt P00734); experiment: Second order rate constant against thrombin; outline: as §3
[24] = molecular target: Chymotrypsinogen A (Bos taurus) (UniProt P00766); experiment: Time for which maximum percent inhibition persists was determined against alpha-chymotrypsin (17 nM); * =no enzyme activity was recovered over 2 h; assay type: functional; outline: as §1
[25] = Ratio of initial inhibitor concentration to initial thrombin concentration; outline: as §2
[26] = molecular target: T3, Serine protease 1 (Bos taurus); experiment: Time for which maximum percent inhibition persists was determined against trypsin (14.6 nM); assay type: functional; outline: as §4
[27] = molecular target: T2, Urokinase-type plasminogen activator; remark: listed apart in the source
[28] = Ratio of initial inhibitor concentration to initial Plasmin concentration; outline: as §2
[29] = molecular target: Plasminogen (Homo sapiens) (UniProt P00747); experiment: Percent activity regained after N2H4 treatment for plasmin(625 nM); assay type: functional
[30] = molecular target: Tissue-type plasminogen activator (Homo sapiens) (UniProt P00750); experiment: Time to reach maximum percent inhibition by the compound was determined against Tissue plasminogen activator (19.4 nM); assay type: functional
Outline: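 Tissue plasminogen activator was exposed to excess lactone (10% final DMSO). Over 2 h, aliquots were diluted into Spectrozyme t-PA (0.2 mM) in Tris-imidazole, I 0.3, pH 8.4. Hydrolysis at 405 nm gave residual activity relative to an enzyme-only control. The time (min) to reach maximal percent inhibition was recorded.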

[31] = molecular target: T2, Urokinase-type plasminogen activator; experiment: Percent activity regained after N2H4 treatment for Urokinase-type plasminogen activator (300 nM); assay type: functional
[32] = molecular target: Plasminogen (Homo sapiens) (UniProt P00747); experiment: Substrate binding constant against plasmin; outline: as §3
[33] = molecular target: Tissue-type plasminogen activator (Homo sapiens) (UniProt P00750); experiment: Time for which maximum percent inhibition persists was determined against Tissue plasminogen activator (19.4 nM); * =no enzyme activity was recovered over 2 h; assay type: functional; outline: as §1
[34] = Ratio of initial inhibitor concentration to initial urokinase concentration; outline: as §2
[35] = Ratio of initial inhibitor concentration to initial HNE concentration; outline: as §2
[36] = molecular target: Chymotrypsinogen A (Bos taurus) (UniProt P00766); experiment: Maximum percent inhibition persists was determined against Chymotrypsinogen (17 nM); outline: as §1
[37] = Ratio of initial inhibitor concentration to initial Chymotrypsinogen concentration; outline: as §2
[38] = molecular target: Plasminogen (Homo sapiens) (UniProt P00747); experiment: Time to reach maximum percent inhibition by the compound was determined against plasmin(625 nM); assay type: functional
Outline: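 Plasmin plus excess lactone (10% final DMSO) was sampled over 2 h into Ts-Gly-Pro-Lys-pNA (157.4 μM) in 0.05 M phosphate, pH 7.8. The slope at 404 nm, relative to an enzyme-only control, gave residual activity. Minutes needed to reach maximal inhibition were reported.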

[39] = molecular target: Plasminogen (Homo sapiens) (UniProt P00747); experiment: Second order rate constant against plasmin; outline: as §3
[40] = molecular target: T1, Neutrophil elastase (Homo sapiens); experiment: Time for which maximum percent inhibition by the compound was determined against human neutrophil elastase HNE(66 nM); assay type: functional; outline: as §1
[41] = molecular target: T2, Urokinase-type plasminogen activator; experiment: Acylation rate constant against urokinase
[42] = molecular target: Plasminogen (Homo sapiens) (UniProt P00747); experiment: Acylation rate constant against plasmin; outline: as §3
[43] = molecular target: Prothrombin (Homo sapiens) (UniProt P00734); experiment: Substrate binding constant against thrombin; outline: as §3

Chain of Tissue-type plasminogen activator (Homo sapiens) (P00750 36-562 limits assumed): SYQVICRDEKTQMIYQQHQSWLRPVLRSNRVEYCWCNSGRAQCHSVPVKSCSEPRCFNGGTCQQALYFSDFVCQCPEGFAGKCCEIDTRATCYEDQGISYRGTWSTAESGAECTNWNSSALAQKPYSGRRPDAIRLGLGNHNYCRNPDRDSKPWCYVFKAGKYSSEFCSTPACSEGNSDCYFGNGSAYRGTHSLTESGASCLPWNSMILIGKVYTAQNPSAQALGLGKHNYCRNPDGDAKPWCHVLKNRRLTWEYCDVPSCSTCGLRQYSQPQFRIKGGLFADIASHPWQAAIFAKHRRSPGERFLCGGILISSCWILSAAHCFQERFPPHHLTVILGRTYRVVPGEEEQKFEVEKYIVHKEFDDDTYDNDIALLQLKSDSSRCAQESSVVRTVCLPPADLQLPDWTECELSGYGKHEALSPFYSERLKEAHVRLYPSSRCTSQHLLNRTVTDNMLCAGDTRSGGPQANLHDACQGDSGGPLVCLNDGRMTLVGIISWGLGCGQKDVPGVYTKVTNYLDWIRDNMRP

SMILES: N=C(N)Nc1ccc(C2CC/C(=C\I)OC2=O)cc1 (stereo not drawn)
- inhibition [1]: 48%
- Ratio [2]: 100 Io/Eo
- TIME [3]: 1.5 h
- inhibition [4]: 38%
- Ka [5]: 12.9 min⁻¹
- inhibition [6]: 95%
- inhibition [7]: 93%
- TIME [8]: 0.25 h
- Rate [9]: 3 ka/Ks
- Ka [10]: 7.22 min⁻¹
- Ratio [11]: 86 Io/Eo
- Rate [12]: 117 ka/Ks
- Activity [13]: 85%
- TIME [14]: No enzyme activity
- Activity [15]: 32%
- TIME [16]: 0 h
- TIME [17]: No enzyme activity
- Activity [18]: 0%
- inhibition [19]: 80%
- Ks [20]: 2.4 µM
- TIME [21]: 0 h
- Ks [22]: 0.67 µM
- Rate [23]: 14 ka/Ks
- TIME [24]: No enzyme activity
- Ratio [25]: 518 Io/Eo
- TIME [26]: 0 h
- Ks [27]: 0.16 µM
- Ratio [28]: 16 Io/Eo
- Activity [29]: 14%
- TIME [30]: 0.25 h
- Activity [31]: 0%
- Ks [32]: 0.03 µM
- TIME [33]: No enzyme activity
- Ratio [34]: 50 Io/Eo
- Ratio [35]: 36 Io/Eo
- inhibition [36]: 78%
- Ratio [37]: 118 Io/Eo
- TIME [38]: 0 h
- Rate [39]: 453 ka/Ks
- TIME [40]: 0.5 h
- Ka [41]: 18.6 min⁻¹
- Ka [42]: 13.6 min⁻¹
- Ks [43]: 0.93 µM

Source: ChEMBL document CHEMBL1125346, “Guanidinophenyl-substituted enol lactones as selective, mechanism-based inhibitors of trypsin-like serine proteases” (J Med Chem, 1992)
